Reference: ChEMBL document CHEMBL1177649, “Synthesis and structure-affinity relationships of novel small molecule natural product derivatives capable of discriminating between serotonin 5-HT1A, 5-HT2A, 5-HT2C receptor subtypes” (Bioorg Med Chem, 2010)
pKi: −log10 of the molar value.

Tests used:
Assay type in all cases: cell-based
[1] = target: T1, 5-hydroxytryptamine receptor 1A (Homo sapiens) (UniProt P08908); experiment: Displacement of [3H]MPPF from human cloned 5HT1A receptor expressed in HEK293 cells at 3 uM after 90 mins by liquid scintillation counting
T1 sequence (whole entry): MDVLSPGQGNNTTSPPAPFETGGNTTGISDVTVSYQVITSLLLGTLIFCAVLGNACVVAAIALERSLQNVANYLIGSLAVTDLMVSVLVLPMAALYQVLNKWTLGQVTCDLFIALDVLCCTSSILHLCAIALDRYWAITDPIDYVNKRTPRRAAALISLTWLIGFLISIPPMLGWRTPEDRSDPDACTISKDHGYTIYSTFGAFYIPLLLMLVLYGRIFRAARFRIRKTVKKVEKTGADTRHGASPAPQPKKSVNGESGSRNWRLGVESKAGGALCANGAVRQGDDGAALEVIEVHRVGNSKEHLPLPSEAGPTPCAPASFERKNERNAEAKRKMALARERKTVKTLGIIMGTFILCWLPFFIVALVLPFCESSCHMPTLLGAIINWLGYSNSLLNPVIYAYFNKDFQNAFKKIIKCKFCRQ
In short: (§1)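 Crude membranes from HEK293 cells stably expressing the receptor (G418 selection) in 50 mM Tris, pH 7.4. Radioligand targeted at ~500 pM. Compound added from a 3 mM DMSO stock diluted 1:1000. Nonspecific binding defined with 5 μM NAN-190 (5-HT1A) or 5 μM mianserin (5-HT2C). Incubated ≥90 min at 25°C, then filtered through PEI-soaked GF/C filters. Percent displacement of specific binding; triplicates, 3–4 experiments.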

[2] = target: T2, 5-hydroxytryptamine receptor 2A (Homo sapiens, UniProt P28223); experiment: Displacement of [3H]methylspiperone from human cloned 5HT2A receptor expressed in HEK293 cells at 3 uM after 90 mins by liquid scintillation counting
T2 sequence (P28223 whole entry): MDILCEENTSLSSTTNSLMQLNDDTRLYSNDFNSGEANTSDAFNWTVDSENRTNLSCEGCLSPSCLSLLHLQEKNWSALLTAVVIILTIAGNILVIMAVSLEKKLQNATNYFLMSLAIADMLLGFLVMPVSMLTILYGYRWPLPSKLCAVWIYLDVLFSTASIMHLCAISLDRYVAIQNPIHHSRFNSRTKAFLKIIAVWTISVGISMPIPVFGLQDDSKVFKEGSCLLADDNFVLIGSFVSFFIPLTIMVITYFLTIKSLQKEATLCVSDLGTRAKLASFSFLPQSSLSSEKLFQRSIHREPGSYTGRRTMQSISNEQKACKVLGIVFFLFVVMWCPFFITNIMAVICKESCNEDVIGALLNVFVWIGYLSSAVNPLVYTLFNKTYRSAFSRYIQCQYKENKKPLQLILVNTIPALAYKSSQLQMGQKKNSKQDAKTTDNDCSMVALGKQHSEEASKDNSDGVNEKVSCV
In short: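 Crude membranes from HEK293 cells stably expressing the receptor (calcium phosphate transfection, G418-selected clones), in 50 mM Tris pH 7.4. Single-point screen: 3 mM DMSO stock diluted 1:1000. Radioligand targeted at about 500 pM, nonspecific binding defined by 5 μM mianserin. Incubated at least 90 min at 25°C, then filtered on PEI-soaked GF/C filters and washed cold. Percent specific displacement, triplicates, 3–4 experiments.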

[3] = target: T3, 5-hydroxytryptamine receptor 2C (Homo sapiens) (UniProt P28335); experiment: Displacement of [3H]mesulergine from human cloned 5HT2C receptor expressed in HEK293 cells at 3 uM after 90 mins by liquid scintillation counting; in short: as §1
T3 sequence (whole entry): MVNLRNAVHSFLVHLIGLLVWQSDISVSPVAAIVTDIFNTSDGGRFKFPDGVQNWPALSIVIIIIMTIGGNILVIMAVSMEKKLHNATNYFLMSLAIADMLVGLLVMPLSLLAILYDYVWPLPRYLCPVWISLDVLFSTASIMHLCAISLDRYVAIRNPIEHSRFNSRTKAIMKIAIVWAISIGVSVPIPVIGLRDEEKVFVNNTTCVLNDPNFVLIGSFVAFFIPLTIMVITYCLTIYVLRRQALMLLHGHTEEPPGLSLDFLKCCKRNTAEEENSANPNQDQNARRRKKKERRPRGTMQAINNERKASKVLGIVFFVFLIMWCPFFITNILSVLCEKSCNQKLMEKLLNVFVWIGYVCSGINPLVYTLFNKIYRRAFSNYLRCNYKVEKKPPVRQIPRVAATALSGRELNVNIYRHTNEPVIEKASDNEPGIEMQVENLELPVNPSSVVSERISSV

[4] = target: T4, 5-hydroxytryptamine receptor 2C (Homo sapiens, UniProt P28335); experiment: Displacement of [3H]mesulergine from human cloned 5HT2C receptor expressed in HEK293 cells after 90 mins by liquid scintillation counting
T4 sequence (P28335 whole entry): T3 sequence (whole entry)

[5] = target: T2, 5-hydroxytryptamine receptor 2A; experiment: Displacement of [3H]methylspiperone from human cloned 5HT2A receptor expressed in HEK293 cells after 90 mins by liquid scintillation counting
In short: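 Nonspecific binding defined with 5 μM mianserin. Compounds in DMSO or DMSO:0.01 N HCl, non-aqueous solvent ≤1:300. Incubated ≥90 min at 25°C, then filtered. Ki from IC50 by Cheng-Prusoff, with the curve bottom fixed at zero for partial displacement. Geometric mean ± SD of 3–4 experiments in triplicate.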

Compound	Activity [1] [%]	Activity [2] [%]	Activity [3] [%]	pKi [4]	pKi [5]
CN1C(=N)NC(=O)/C1=C\c1c[nH]c2cc(Cl)c(Cl)cc12	4	0	10	–	–
CCN1C(=N)N(C)/C(=C\c2c[nH]c3ccc(I)cc23)C1=O	15	35	46	–	–
CN1C(=N)N(C)/C(=C/c2c[nH]c3ccc(Cl)cc23)C1=O	9	22	43	–	–
CN1C(=N)NC(=O)/C1=C\c1c[nH]c2ccc(Br)cc12	6	0	0	–	–
CN1C(=N)N(C)/C(=C/c2c[nH]c3cc(Cl)ccc23)C1=O	3	0	49	6.78	–
O=C(Nc1cccnc1)N1CCc2ccccc21	–	–	–	–	< 5.00
CN1C(=N)N(C)/C(=C/c2c[nH]c3cc(Cl)c(Cl)cc23)C1=O	0	12	79	7.34	–
CN1C(=N)NC(=O)/C1=C\c1c[nH]c2ccc(Cl)cc12	9	9	0	–	–
Cc1ncccc1Oc1ccc(NC(=O)N2CCc3cc(Br)ccc32)cn1	–	–	–	8.49	5.40
CCN1C(=N)N(C)/C(=C/c2c[nH]c3cc(Br)ccc23)C1=O	0	0	49	–	–
CCN1C(=N)N(C)/C(=C\c2c[nH]c3ccc(Br)cc23)C1=O	0	9	18	–	–
CN1C(=N)NC(=O)/C1=C\c1c[nH]c2cc(F)ccc12	0	6	1	–	–
CN1C(=N)NC(=O)/C1=C\c1c[nH]c2ccc(F)cc12	0	0	19	–	–
CN1C(=N)NC(=O)/C1=C\c1c[nH]c2ccccc12	0	0	6	–	–
CN1C(=N)NC(=O)/C1=C\c1c[nH]c2cc(Cl)ccc12	1	0	0	–	–
O=C(Nc1cccnc1)N1CCc2cc(I)c(Cl)cc21	–	–	–	8.49	–
CN1C(=N)N(C)/C(=C/c2c[nH]c3cc(F)ccc23)C1=O	2	79	0	–	6.63
CN1C(=N)N(C)/C(=C/c2c[nH]c3ccc(F)cc23)C1=O	4	10	0	–	–
Cc1cc2c(cc1I)N(C(=O)Nc1cccnc1)CC2	–	–	–	8.49	–
CN1C(=N)N(C)/C(=C/c2c[nH]c3ccc(Br)cc23)C1=O	18	37	64	–	–
CN1C(=N)N(C)/C(=C/c2c[nH]c3cc(Br)ccc23)C1=O	–	–	–	5.66	–
Cc1ncccc1Oc1ccc(NC(=O)N2CCc3cc(I)ccc32)cn1	–	–	–	8.49	–
